# Reference: ChEMBL document CHEMBL1121745, “New dimeric analogues of ethidium; synthesis, interaction with DNA, and antitumor activity” (J Med Chem, 1981)
# What was measured:
# [1] = test system: L1210; experiment: Inhibition of incorporation of tritiated thymidine in the DNA of actively growing L1210 cells; type: functional, cell-based; settings: Mus musculus
# Method in brief: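 Actively growing L1210 cells are exposed to the drug, dissolved first in Me₂SO (final Me₂SO 1%). Incorporation of tritiated thymidine into DNA or tritiated uridine into RNA is measured. IC₅₀ is the concentration giving 50% reduction in incorporation.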
# [2] = test system: L1210; experiment: Inhibition of incorporation of tritiated uridine in the RNA of actively growing L1210 cells; settings: Mus musculus
# [3] = test system: P388; experiment: Antitumor activity in mice against leukemia P388 cells at 0.85 uM/kg was expressed as ratio of average survival time; type: functional, Mus musculus
# Method in brief: (§1)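 Mice bearing P388 leukemia were tested under NCI protocols, with doses given in µmol/kg. Toxicity was evaluated on day 5. Efficacy is reported as T/C, the mean survival time of treated mice divided by that of untreated controls, ×100. Values are usually the average of two tests. A T/C above 120 was taken as activity.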
# [4] = test system: P388; experiment: Antitumor activity in mice against leukemia P388 cells at 0.43 survival time; type: functional, Mus musculus; method in brief: as §1
# [5] = test system: P388; experiment: Antitumor activity in mice against leukemia P388 cells at 1.7 uM/kg was expressed as ratio of average survival time; type: functional, Mus musculus; method in brief: as §1
# [6] = test system: B16; experiment: Antitumor activity in mice against melanoma B16 cells at 2.2 uM/kg was expressed as ratio of average survival time; type: functional, Mus musculus
# [7] = test system: P388; experiment: Antitumor activity in mice against leukemia P388 cells at 3.4 uM/kg; type: functional, Mus musculus
# Method in brief: (§2)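 Mouse survival assay run under NCI protocols. Activity is expressed as T/C: average survival time of treated mice over untreated mice × 100. Values are usually the average of two tests. Toxicity is evaluated on day 5. A T/C above 120 is taken as activity.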
# [8] = test system: P388; experiment: Antitumor activity in mice against leukemia P388 cells at 3.4 uM/kg was expressed as ratio average survival time; type: functional, Mus musculus; method in brief: as §1
# [9] = test system: B16; experiment: Antitumor activity in mice against melanoma B16 cells at 1.1 uM/kg was expressed as ratio of average survival time; type: functional, Mus musculus
# [10] = test system: B16; experiment: Antitumor activity in mice against melanoma B16 cells at 2.2 uM/kg; type: functional, Mus musculus; method in brief: as §2
# [11] = test system: P388; experiment: Antitumor activity in mice against leukemia P388 cells at 0.43 uM/kg; type: functional, Mus musculus; method in brief: as §2
# [12] = test system: P388; experiment: Antitumor activity in mice against leukemia P388 cells at 1.7 uM/kg; type: functional, Mus musculus; method in brief: as §2
# [13] = test system: B16; experiment: Antitumor activity in mice against melanoma B16 cells at 1.1 uM/kg; type: functional, Mus musculus; method in brief: as §2
# [14] = test system: P388; experiment: Antitumor activity in mice against leukemia P388 cells at 0.85 uM/kg; type: functional, Mus musculus; method in brief: as §2
# [15] = test system: B16; experiment: Antitumor activity in mice against melanoma B16 cells at 0.55 uM/kg; type: functional, Mus musculus; method in brief: as §2
# [16] = test system: B16; experiment: Antitumor activity in mice against melanoma B16 cells at 0.55 uM/kg was expressed as ratio of average survival time; type: functional, Mus musculus
# [17] = test system: P388; experiment: Antitumor activity in mice against leukemia P388 cells at 17.9 uM/kg; type: functional, Mus musculus; method in brief: as §1
# [18] = test system: P388; experiment: Antitumor activity in mice against leukemia P388 cells at 8.9 uM/kg was expressed as ratio of average survival time; type: functional, Mus musculus; method in brief: as §1
# [19] = test system: B16; experiment: Antitumor activity in mice against melanoma B16 cells at 8.6 uM/kg was expressed as ratio of average survival time; type: functional, Mus musculus
# [20] = test system: B16; experiment: Antitumor activity in mice against melanoma B16 cells at 34.2 uM/kg was expressed as ratio of average survival time; type: functional, Mus musculus
# [21] = test system: P388; experiment: Antitumor activity in mice against leukemia P388 cells at 4.5 umol/kg was expressed as ratio of average survival time; type: functional, Mus musculus; method in brief: as §1
# [22] = test system: P388; experiment: Antitumor activity in mice against leukemia P388 cells at 17.9 survival time; type: functional, Mus musculus; method in brief: as §1
# [23] = test system: P388; experiment: Antitumor activity in mice against leukemia P388 cells at 8.9 uM/kg; type: functional, Mus musculus; method in brief: as §1
# [24] = test system: B16; experiment: Antitumor activity in mice against melanoma B16 cells at 17.1 uM/kg was expressed as ratio of average survival time; type: functional, Mus musculus
# [25] = test system: P388; experiment: Antitumor activity in mice against leukemia P388 cells at 4.5 umol/kg; type: functional, Mus musculus; method in brief: as §1
# [26] = test system: P388; experiment: Antitumor activity in mice against leukemia P388 cells at 0.86 uM/kg; type: functional, Mus musculus; method in brief: as §2
# [27] = test system: P388; experiment: Antitumor activity in mice against leukemia P388 cells at 1.7 umol/kg was expressed as ratio of average survival time; type: functional, Mus musculus; method in brief: as §1
# [28] = test system: P388; experiment: Antitumor activity in mice against leukemia P388 cells at 0.21 survival time; type: functional, Mus musculus; method in brief: as §1
# [29] = test system: P388; experiment: Antitumor activity in mice against leukemia P388 cells at 1.7 umol/kg; type: functional, Mus musculus; method in brief: as §2
# [30] = test system: P388; experiment: Antitumor activity in mice against leukemia P388 cells at 0.86 survival time; type: functional, Mus musculus; method in brief: as §1
# [31] = test system: P388; experiment: Antitumor activity in mice against leukemia P388 cells at 0.11 umol/kg; type: functional, Mus musculus; method in brief: as §2
# [32] = test system: P388; experiment: Antitumor activity in mice against leukemia P388 cells at 0.05 umol/kg was expressed as ratio of average survival time; type: functional, Mus musculus; method in brief: as §1
# [33] = test system: P388; experiment: Antitumor activity in mice against leukemia P388 cells at 0.22 umol/kg was expressed as ratio of average survival time; type: functional, Mus musculus; method in brief: as §1
# [34] = test system: B16; experiment: Antitumor activity in mice against melanoma B16 cells at 0.04 uM/kg; type: functional, Mus musculus; method in brief: as §2
# [35] = test system: B16; experiment: Antitumor activity in mice against melanoma B16 cells at 0.16 uM/kg was expressed as ratio of average survival time; type: functional, Mus musculus
# [36] = test system: P388; experiment: Antitumor activity in mice against leukemia P388 cells at 0.22 umol/kg; type: functional, Mus musculus; method in brief: as §2
# [37] = test system: B16; experiment: Antitumor activity in mice against melanoma B16 cells at 0.17 umol/kg was expressed as ratio of average survival time; type: functional, Mus musculus
# [38] = test system: B16; experiment: Antitumor activity in mice against melanoma B16 cells at 0.04 uM/kg was expressed as ratio of average survival time; type: functional, Mus musculus
# [39] = test system: P388; experiment: Antitumor activity in mice against leukemia P388 cells at 0.05 umol/kg; type: functional, Mus musculus; method in brief: as §2
# [40] = test system: B16; experiment: Antitumor activity in mice against melanoma B16 cells at 0.09 uM/kg was expressed as ratio of average survival time; type: functional, Mus musculus
# [41] = test system: B16; experiment: Antitumor activity in mice against melanoma B16 cells at 0.09 uM/kg; type: functional, Mus musculus; method in brief: as §2
# [42] = test system: P388; experiment: Antitumor activity in mice against leukemia P388 cells at 0.11 umol/kg was expressed as ratio of average survival time; type: functional, Mus musculus; method in brief: as §1
# [43] = test system: P388; experiment: Antitumor activity in mice against leukemia P388 cells at 1.4 uM/kg was expressed as ratio of average survival time; type: functional, Mus musculus
# [44] = test system: P388; experiment: Antitumor activity in mice against leukemia P388 cells at 1.3 uM/kg was expressed as ratio of average survival time; type: functional, Mus musculus
smiles,measurement,setting,value
COc1cccc(-c2c3cc(N)ccc3c3ccc(N)cc3[n+]2C)c1,IC50,[1],25 µM
same,IC50,[2],10 µM
C[n+]1c(-c2cccc(OCCOCCOc3cccc(-c4c5cc(N)ccc5c5ccc(N)cc5[n+]4C)c3)c2)c2cc(N)ccc2c2ccc(N)cc21.[Br-].[Br-],T/C,[3],132%
same,T/C,[4],124%
same,T/C,[5],156%
same,IC50,[1],187 µM
same,T/C,[6],142%
same,IC50,[2],16 µM
same,T/C,[7],39
same,T/C,[8],152%
same,T/C,[9],127%
same,T/C,[10],142
same,T/C,[11],20
same,T/C,[12],28
same,T/C,[13],127
same,T/C,[14],37
same,T/C,[15],109
same,T/C,[16],109%
CC[n+]1c(-c2ccccc2)c2cc(N)ccc2c2ccc(N)cc21.[Cl-],IC50,[1],31 µM
same,IC50,[2],11 µM
same,T/C,[17],24
same,T/C,[18],150%
same,T/C,[19],108%
same,T/C,[20],135%
same,T/C,[21],135%
same,T/C,[22],149%
same,T/C,[23],18
same,T/C,[24],112%
same,T/C,[25],10
C[n+]1c(-c2cccc(OCCCCCCCCCCOc3cccc(-c4c5cc(N)ccc5c5ccc(N)cc5[n+]4C)c3)c2)c2cc(N)ccc2c2ccc(N)cc21.[Cl-].[Cl-],T/C,[4],156%
same,T/C,[26],15
same,T/C,[27],158%
same,IC50,[1],1.7 µM
same,T/C,[28],141%
same,IC50,[2],0.3 µM
same,T/C,[29],33
same,T/C,[30],160%
C[n+]1c(-c2cccc(OCCCCCCCOc3cccc(-c4c5cc(N)ccc5c5ccc(N)cc5[n+]4C)c3)c2)c2cc(N)ccc2c2ccc(N)cc21.[Br-].[Br-],T/C,[31],13
same,T/C,[32],120%
same,T/C,[33],120%
same,IC50,[1],12 µM
same,T/C,[34],116
same,T/C,[35],134%
same,IC50,[2],0.6 µM
same,T/C,[36],40
same,T/C,[37],138%
same,T/C,[38],116%
same,T/C,[39],5
same,T/C,[40],136%
same,T/C,[41],136
same,T/C,[42],126%
COc1cccc2c1C(=O)c1c(O)c3c(c(O)c1C2=O)C[C@@](O)(C(C)=O)C[C@@H]3O[C@H]1C[C@H](N)[C@H](O)[C@H](C)O1 [DAUNORUBICIN],T/C,[43],160
COc1cccc2c1C(=O)c1c(O)c3c(c(O)c1C2=O)C[C@@](O)(C(=O)CO)C[C@@H]3O[C@H]1C[C@H](N)[C@H](O)[C@H](C)O1 [DOXORUBICIN],T/C,[44],197
